High-throughput results: PubChem BioAssay, several laboratories
XBP1 UPR activ: adaptive UPR (XBP1) activation | CHO-XBP1 luciferase reporter, IRE1-XBP1 UPR activation, luminescence; percent of tunicamycin response, DMSO as zero | activation, % at 20 µM | actives 0.33% (n = 330,000);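 active = versus positive control, 20 µM dose yields 30% or more activation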;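 also: 100% = tunicamycin at 10 µg/mL and 0% = DMSO only wells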
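Assay system: CHO-XBP1 luciferase reporter cells; Schedule: 6 h treatment, 37 °C; Detection: glow luminescence from Steady-Glo reagent; Benchmarks: high control tunicamycin 10 µg/mL final, low control DMSO vehicle only.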
Jurkat NFkB inh: lowers PMA/ionomycin-induced NF-kB signal in Jurkat cells. PMA/ionomycin-induced NF-kB luciferase reporter, luminescence. inhibition, % at 4 µM. actives 0.53% (n = 330,000). AID 435003; in the data active = inhibition above about 50%
CHOP inh: blocks CHOP induction under ER stress | CHO-K1 CHOP-promoter luciferase, tunicamycin-induced, 15-18 h | inhibition, % at 10 µM | actives 3.8% (n = 220,000) | AID 2732;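 active = compounds that reduced the stress-induced luciferase reporter signal by more than about 70% of percent inhibition, limit read from the data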;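 also: 0% = tunicamycin plus vehicle and 100% = wells without tunicamycin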
UPR CHOP act: apoptotic UPR (CHOP) activation; CHO-CHOP luciferase reporter, luminescence; percent of tunicamycin response over DMSO baseline; activation, % at 10 µM; actives 0.34% (n = 330,000);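 active = at 10 µM dose, activation of 40% or more, normalized to positive control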;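 also: 100% = tunicamycin at 10 µg/mL and 0% = DMSO alone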
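Evaluation: % reporter activation, DMSO baseline versus tunicamycin full activation; System: CHO-CHOP luciferase reporter cell line; Input: 500 cells/well; Incubation: 6 h compound treatment, 37 °C; Measured by: Steady-Glo luciferase luminescence; Dosing: one dose, 10 µM in 0.5% DMSO; Buffer or medium: F12 medium, 10% FBS; Benchmarks: positive tunicamycin 10 µg/mL, negative DMSO alone.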
697 NFkB inh: lowers PMA/ionomycin-induced NF-kB signal in 697 B cells. 697 B-cell NF-kB luciferase reporter, 16 h. AID 435022. actives 0.33% (n = 330,000). inhibition, % at 4 µM; in the data active = inhibition above about 35%
CHOP confirm: confirmation of CHOP induction inhibitors; shares compounds with CHOP inh; CHO-CHOP promoter luciferase reporter, tunicamycin-induced, luminescence; inhibition, % at 10 µM; actives 45% (n = 2,100);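 active = mean of three repeat readings of reporter signal inhibition above a set limit, cut at about 70% in these data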;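 also: 0% = tunicamycin plus vehicle and 100% = wells lacking tunicamycin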
Numbers without * were called inactive; x = not tested or not shown; ! = not confirmed by another sample. The entries come from a sample that favours hits as a whole.

SMILES | XBP1 UPR activ | Jurkat NFkB inh | CHOP inh | UPR CHOP act | 697 NFkB inh | CHOP confirm
Cc1ccnc(NC(=O)Cn2c(=O)oc3cc(S(=O)(=O)N4CCCC4)ccc32)c1 | -0.9 | -3.9 | x | -1.2 | 8.7 | x
Nc1ccc(N2CCCCCC2)cc1 | 2.6 | 19.2 | x | 37.7 | -23.3 | 127.7*
CCOCCCNC(=O)CN1CCN(S(=O)(=O)c2ccc3c(c2)CCC3)CC1 | 1.7 | 1.8 | x | 0.0 | -27.8 | x
Cc1cc(=O)oc2cc(OCC(=O)N(C)C3CCS(=O)(=O)C3)c(Cl)cc12 (configuration not stated) | -6.1 | 10.2 | x | 1.2 | 9.1 | x
CCOc1ccc(-c2n[nH]c(C)c2Oc2ccc(OC)cc2)c(O)c1 | 5.8 | 9.9 | 107.8* | 4.8 | -13.9 | 88.4*
CC(C)(C)C1CCc2onc(C(=O)Nc3cccnc3)c2C1 (configuration not stated) | 5.7 | 11.0 | 47.5 | 1.6 | -19.3 | x
COc1ccc(Cn2c(C)c(C)c(C#N)c2NC(=O)Nc2ccc(Cl)cc2)cc1 | -0.3 | 2.7 | 105.8* | -1.1 | 20.6 | 102.9*
COc1ccccc1-n1c(=O)c(C#N)c(-c2ccc([N+](=O)[O-])cc2)c2cc(C(=O)c3ccccc3O)cnc21 | -3.1 | 12.6 | -4.5 | -2.0 | 21.7 | x
FC(F)(F)c1cccc(Sc2nc(-c3ccccc3)nnc2C(F)(F)F)c1 | -10.6 | -7.0 | 108.5* | -6.0 | 24.3 | 108.7*
Cc1ccc(OCCNC(=O)CNC(=O)c2ccc3c(c2)OCO3)cc1 | -4.3 | -6.5 | x | -1.2 | -8.4 | x
CCN1CCN(C(=O)/C=C/c2ccc(C)o2)CC1 | 1.2 | -0.2 | -11.6 | 1.3 | 20.4 | x
CCOC(=O)CCCCC(=O)c1[nH]c(=O)[nH]c1CSc1nc(C)cc(C)n1 | -2.0 | 11.0 | 5.1 | -3.0 | 8.6 | x
CCCn1c(/N=C/c2c[nH]c3ccccc23)nc2ccccc21 | 0.6 | 10.0 | 104.6* | 4.3 | -11.4 | 4.1
O=C(CSC1=NS(=O)(=O)c2ccccc21)Nc1ccccc1 | -0.6 | -4.7 | 106.3* | 5.1 | -3.1 | 38.7
Cn1cnc([N+](=O)[O-])c1S(=O)(=O)c1ccc(Cl)cc1 | x | x | 109.5* | x | x | 115.5*
O=C(NCc1ccco1)C1CC(c2cccc([N+](=O)[O-])c2)=NO1 (configuration not stated) | -2.2 | 14.9 | 31.1 | 2.1 | 9.6 | x
COCCN1Cc2cccc(C(=O)Nc3ccc(-c4nc5ccccc5[nH]4)cc3)c2C1=O | 4.3 | -11.7 | 3.8 | 4.3 | -3.3 | x
Cc1ccc(N=Cc2cc3c(cc2[N+](=O)[O-])OCO3)cc1[N+](=O)[O-] | 2.4 | 0.2 | x | 3.8 | -15.7 | x
COc1ccccc1NC(=O)c1ccc(NC(=O)Cc2n[nH]c(=O)c3ccccc23)cc1 | -1.5 | 1.7 | -4.3 | 2.3 | 25.3 | x
COc1ccc(-c2cc3c(=O)n(CC(=O)Nc4cccc(Cl)c4)ncn3n2)cc1 | 0.9 | -7.6 | x | 2.5 | -16.6 | x
O=C(Nc1ccc(Br)c(C(F)(F)F)c1)c1ccc(C(F)(F)F)cc1 | 8.1 | -24.2 | 101.8* | 15.0 | -48.8 | 98.1*
ClC(Cl)(c1nnnn1-c1ccccc1)c1nnnn1-c1ccccc1 | x | x | 108.2* | x | x | 30.3
O=C(c1ccc2c3c(cccc13)C(=O)N(O)C2=O)N1CCCCC1 | 3.9 | -13.7 | 97.8* | -5.5 | 4.7 | 109.0*
O=C(Nc1ccc(C(O)(C(F)(F)F)C(F)(F)F)cc1)c1ccc(Cl)c([N+](=O)[O-])c1 | 2.8 | -13.1 | 107.2* | 3.3 | 0.3 | 117.4*
Cc1cc(C2=NNC(=NC3CC3)SC2)c(C)n1-c1ccccc1 | x | x | 105.9* | x | x | 121.3*
SMILES | XBP1 UPR activ | Jurkat NFkB inh | CHOP inh | UPR CHOP act | 697 NFkB inh | CHOP confirm
CCn1ncc(Cl)c1C(=O)Nc1cc(Cl)ccc1Cl | -0.1 | -2.9 | 99.7* | -3.6 | -4.3 | 17.3
COC(=O)C(Cc1cnc(Cl)s1)(C(=O)OC)c1ccc(C(F)(F)F)cc1[N+](=O)[O-] | -1.4 | 6.8 | 97.8* | -1.7 | 12.9 | 24.4
C/C(CCc1ccc2c(c1)OCO2)=N\N=C(/N)SC1CC(=O)N(c2ccc(Cl)cc2)C1=O (configuration not stated) | -3.6 | -2.7 | 97.2* | -0.7 | 7.6 | 2.0
Cc1ccc(-n2nnc3c(=O)n(CC(N)=O)cnc32)cc1 | -2.8 | -0.2 | x | 1.2 | -1.4 | x
O=C(NCCN1CCOCC1)c1cccc(S(=O)(=O)Nc2ccc(Br)cc2)c1 | -3.3 | 15.3 | x | -2.4 | 3.9 | x
Cc1ccc(C2C(/C=C3/SC(=S)NC3=O)=C(c3cccs3)Oc3ccccc32)cc1 (configuration not stated) | 1.6 | -6.3 | 99.1* | 3.2 | 10.5 | -29.0
CC1CCC(NS(=O)(=O)c2ccc(N3CCCC3=O)cc2)CC1 (configuration not stated) | -6.0 | 17.4 | x | 1.7 | 1.0 | x
CC(=O)N1CCN(C(=O)c2ccc3c(c2)OCCO3)CC1 | -2.2 | 16.3 | x | 0.4 | 16.2 | x
CCC(=O)N1N=C(c2c(-c3ccccc3)c3cc(Cl)ccc3[nH]c2=O)CC1c1ccco1 (configuration not stated) | 0.5 | 9.2 | 103.2* | 1.9 | 14.9 | 116.4*
COC(=O)c1[nH]c2c(c1C)C(=O)CCC2 | 4.2 | 8.5 | 35.4 | -1.3 | -5.2 | x
CCOc1cccc(CNc2ccc(O)cc2)c1OCc1ccc(Cl)cc1 | -1.7 | -0.5 | 109.2* | 1.4 | -4.0 | 48.4
N/C(=N\c1nc2ccccc2o1)NC(=O)c1ccccc1F | -0.8 | -102.5 | 23.6 | 2.7 | -137.1 | x
O=C(N=Nc1c(O)[nH]c2ccc(F)cc12)C1COc2ccccc2O1 (configuration not stated) | -0.5 | 6.1 | 12.6 | 1.2 | 1.8 | x
N#C/C(=C\c1ccc(F)cc1)c1nc(-c2ccco2)cs1 | 2.6 | -54.0 | 104.7* | 4.4 | -64.7 | -100.6
COc1ccc(C(=O)Nc2ccc3c(c2)nc(CCNC(=O)c2ccco2)n3C)cc1 | 2.2 | -5.9 | x | 2.7 | -9.9 | x
Oc1ccc(/C=N/Nc2cc(N3CCCC3)nc(N3CCCC3)n2)cc1 | 25.2 | 12.5 | 109.1* | 3.6 | -21.7 | 14.1
CCn1nc(NC(=O)Cc2ccc(OC)cc2)c2cc3cc(C)ccc3nc21 | 0.6 | -0.8 | 29.5 | 3.1 | -1.9 | x
CC(CNC(=S)Nc1cc(F)cc(F)c1)CSc1ccc(Cl)cc1 (configuration not stated) | -0.7 | 7.3 | 96.5* | -1.2 | -9.0 | 86.3*
COc1ccc(C2=C(CN(C)C)C(c3ccccc3)c3ccccc3O2)cc1 (configuration not stated) | -0.9 | 8.6 | 104.0*! | 1.0 | 10.3 | 43.3
O=C(CSc1ccc(C(F)(F)F)cc1[N+](=O)[O-])Nc1ccccc1 | -1.0 | -51.5 | 96.7* | -0.2 | -8.2 | 3.4
O=C(COC(=O)c1c(F)cccc1Cl)NC(=O)Nc1ccc2c(c1)OCCO2 | -2.5 | -14.7 | x | -0.7 | 5.2 | x
